Results from different studies.
Each line is one published result; the experiments were not run side by side.
Target: G protein-coupled receptor kinase 3 (GRK3, Homo sapiens, UniProt P35626)
Sequence (P35626 1-688, as in one of the studies): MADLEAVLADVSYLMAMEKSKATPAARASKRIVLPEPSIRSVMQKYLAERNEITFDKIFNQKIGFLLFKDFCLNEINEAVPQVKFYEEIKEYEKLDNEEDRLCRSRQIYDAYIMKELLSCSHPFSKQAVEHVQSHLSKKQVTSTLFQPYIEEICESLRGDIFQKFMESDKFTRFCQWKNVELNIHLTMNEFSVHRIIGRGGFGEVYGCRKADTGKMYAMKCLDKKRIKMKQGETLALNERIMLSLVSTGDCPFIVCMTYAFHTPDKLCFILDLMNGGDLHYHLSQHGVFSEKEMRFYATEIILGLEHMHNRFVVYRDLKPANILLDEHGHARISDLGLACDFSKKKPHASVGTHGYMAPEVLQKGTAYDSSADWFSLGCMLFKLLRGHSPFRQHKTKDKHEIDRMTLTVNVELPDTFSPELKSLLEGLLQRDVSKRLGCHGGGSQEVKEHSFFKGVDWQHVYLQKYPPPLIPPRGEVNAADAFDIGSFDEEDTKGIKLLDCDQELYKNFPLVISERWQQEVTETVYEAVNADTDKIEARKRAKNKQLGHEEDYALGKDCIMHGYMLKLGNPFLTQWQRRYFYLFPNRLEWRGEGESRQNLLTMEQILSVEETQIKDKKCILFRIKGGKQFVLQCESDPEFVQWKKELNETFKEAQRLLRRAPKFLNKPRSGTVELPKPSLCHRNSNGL

The remaining activity of `CC(C)(O)[C@H]1CC[C@H](Nc2ccc3ncc(-c4cccc(C(F)(F)F)c4)n3n2)CC1` is reported as 107% (enzyme activity, inhibitor; 1 µM).
`Nc1ncnc2occ(-c3ccc(NC(=O)Nc4cc(C(F)(F)F)ccc4F)cc3)c12` gave a remaining signal of 69% (cell-free assay, inhibitor; 20 µM).
For `CCCS(=O)(=O)Nc1ccc(F)c(C(=O)c2c[nH]c3ncc(-c4ccc(Cl)cc4)cc23)c1F`, the inhibition was less than 10% (enzyme activity, inhibitor; 1 µM).
For `COc1ccc2c(c1)O[C@@H](c1ccc(OC)c(OC)c1)C[C@H]2NC(=O)C1(c2ccc3c(c2)OC(F)(F)O3)CC1`, the remaining binding was 75% (cell-free assay, competition with immobilised ligand; 1 µM).
`Cn1c2c(Cl)c(Cl)ccc2c2cn[nH]c(=O)c21` gave a ΔTm of 0 °C (thermal stability, DSF; 10 µM).
The remaining binding of `O=C(O)[C@H]1[C@H](Cn2nnc3ccccc3c2=O)CC[C@@H]1C(=O)c1ccc(OCCC2CCOCC2)cc1` is reported as 100% (cell-free assay, competition with immobilised ligand; 1 µM).
With `CCN1CCC2(CC1)NC(=O)c1c(c3ccc(Cl)c(Cl)c3n1C)C2C#N` (racemic) the ΔTm was 0.8 °C (thermal stability, DSF; 10 µM).
`CN(c1ccnc(CNc2nc(Nc3ccc4c(c3)CC(=O)N4)ncc2C(F)(F)F)n1)S(C)(=O)=O` gave a remaining binding of 91% (cell-free assay, competition with immobilised ligand; 1 µM).
For `Cn1c2c(Cl)c(Cl)ccc2c2cc[nH]c(=O)c21`, the ΔTm was -0.3 °C (thermal stability, DSF; 10 µM).
With `N#CCCc1ccc2c(c1)-c1[nH]c3ccc([N+](=O)[O-])cc3c1CC(=O)N2` the remaining signal was 97.1% (cell-free assay; 0.5 µM).
`CN1CC(Oc2cnc(C#N)cc2-c2ccn3nc(NC(=O)C4CC4)cc3c2)C1` has an inhibition of 0% (enzyme activity, inhibitor; 1 µM).
`CS(=O)(=O)N1CCCC(NC(=O)[C@H](CCC2CCCCC2)NC(=O)c2ccc(CNc3ncnc4c3nnn4-c3ccccc3)cc2)C1` (stereo partly drawn) has a remaining binding of 100% (cell-free assay, competition with immobilised ligand; 0.1 µM).
For `Cn1c2c(c3ccc(Cl)c(Cl)c31)C(C#N)C1(CCCCC1)NC2=O` (racemic), the ΔTm was 0.4 °C (thermal stability, DSF; 10 µM).
`O=C1Nc2ccc(Cl)cc2C1=Cc1cc(Cl)c(O)c(Cl)c1` has a remaining signal of 102% (cell-free assay; 0.5 µM).
`CS(=O)(=O)c1cc(C2(NC(=O)c3cncc4c3cnn4-c3ccc(F)cc3)CC2)ccn1` gave a remaining binding of 100% (cell-free assay, competition with immobilised ligand; 1 µM).
`COc1cc2ncnc(Nc3ccc(Oc4ccccc4)cc3C)c2cc1OC` gave an inhibition of 1% (enzyme activity, inhibitor; 1 µM).
For `CC(C)(C)c1nc2c(s1)c1nc(N)ncc1c1ccc(NS(=O)(=O)c3c(F)cccc3F)c(F)c12`, the remaining activity was 96% (enzyme activity, inhibitor, radiometric; 1 µM).
`N#CC1c2c([nH]c3c(Cl)c(Cl)ccc23)C(=O)NC12CCCCC2` (racemic) gave a ΔTm of 0.7 °C (thermal stability, DSF; 10 µM).
For `Cc1sc(C(=O)NC2COC2)cc1-n1cc(NC(=O)Nc2c(F)cccc2Cl)cn1`, the remaining activity was 107% (enzyme activity, inhibitor; 10 µM).
With `Cc1c(NC(=O)c2cc(C(N)=O)nc3cc(F)ccc23)c(C(F)(F)F)nn1Cc1ccc(C#N)cc1` the remaining binding was 89% (cell-free assay, competition with immobilised ligand; 1 µM).
The ΔTm of `Cn1c2c(Cl)c(Cl)ccc2c2cc(N)[nH]c(=O)c21` is reported as 0 °C (thermal stability, DSF; 10 µM).
